Reference: ChEMBL document CHEMBL5696442, “Discovery of type II inhibitors of TGFβ-activated kinase 1 (TAK1) and mitogen-activated protein kinase kinase kinase kinase 2 (MAP4K2)” (J Med Chem, 2015)
Active and inactive are the calls of the source. The rule behind the calls is not given here.

Experiments:
[1] = tested on: Phosphatidylinositol 4,5-bisphosphate 3-kinase catalytic subunit alpha isoform (Homo sapiens), P42336 [H1047Y]; test: Inhibition of PIK3CA H1047Y mutant (unknown origin) at 1 uM by Ambit Kinomescan binding assay relative to control
[2] = target: Serine/threonine-protein kinase RIO1 (Homo sapiens) (UniProt Q9BRS2); test: Inhibition of RIOK1 (unknown origin) at 1 uM by Ambit Kinomescan binding assay relative to control
Sequence of Serine/threonine-protein kinase RIO1 (Homo sapiens) (Q9BRS2 whole entry): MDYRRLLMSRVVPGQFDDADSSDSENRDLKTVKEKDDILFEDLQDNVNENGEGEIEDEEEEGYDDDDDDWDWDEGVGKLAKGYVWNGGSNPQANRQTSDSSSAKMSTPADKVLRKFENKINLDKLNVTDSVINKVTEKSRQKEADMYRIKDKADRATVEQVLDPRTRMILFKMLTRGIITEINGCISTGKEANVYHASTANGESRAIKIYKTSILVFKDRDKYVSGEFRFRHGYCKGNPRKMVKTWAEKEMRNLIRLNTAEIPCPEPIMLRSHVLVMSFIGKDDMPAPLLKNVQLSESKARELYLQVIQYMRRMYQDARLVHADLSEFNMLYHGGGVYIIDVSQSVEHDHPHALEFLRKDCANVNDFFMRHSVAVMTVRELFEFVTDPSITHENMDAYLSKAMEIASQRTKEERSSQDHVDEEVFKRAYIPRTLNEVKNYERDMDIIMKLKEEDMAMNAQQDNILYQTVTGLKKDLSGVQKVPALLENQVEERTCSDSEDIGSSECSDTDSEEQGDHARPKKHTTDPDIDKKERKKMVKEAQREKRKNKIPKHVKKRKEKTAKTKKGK

[3] = tested on: Epidermal growth factor receptor (Homo sapiens), P00533 [UNDEFINED MUTATION]; test: Inhibition of EGFR E746-A750del mutant (unknown origin) at 1 uM by Ambit Kinomescan binding assay relative to control
Sequence of Epidermal growth factor receptor (Homo sapiens), P00533 [UNDEFINED MUTATION] (P00533 whole entry, looked up, stated change not applied, the tested form may be a part): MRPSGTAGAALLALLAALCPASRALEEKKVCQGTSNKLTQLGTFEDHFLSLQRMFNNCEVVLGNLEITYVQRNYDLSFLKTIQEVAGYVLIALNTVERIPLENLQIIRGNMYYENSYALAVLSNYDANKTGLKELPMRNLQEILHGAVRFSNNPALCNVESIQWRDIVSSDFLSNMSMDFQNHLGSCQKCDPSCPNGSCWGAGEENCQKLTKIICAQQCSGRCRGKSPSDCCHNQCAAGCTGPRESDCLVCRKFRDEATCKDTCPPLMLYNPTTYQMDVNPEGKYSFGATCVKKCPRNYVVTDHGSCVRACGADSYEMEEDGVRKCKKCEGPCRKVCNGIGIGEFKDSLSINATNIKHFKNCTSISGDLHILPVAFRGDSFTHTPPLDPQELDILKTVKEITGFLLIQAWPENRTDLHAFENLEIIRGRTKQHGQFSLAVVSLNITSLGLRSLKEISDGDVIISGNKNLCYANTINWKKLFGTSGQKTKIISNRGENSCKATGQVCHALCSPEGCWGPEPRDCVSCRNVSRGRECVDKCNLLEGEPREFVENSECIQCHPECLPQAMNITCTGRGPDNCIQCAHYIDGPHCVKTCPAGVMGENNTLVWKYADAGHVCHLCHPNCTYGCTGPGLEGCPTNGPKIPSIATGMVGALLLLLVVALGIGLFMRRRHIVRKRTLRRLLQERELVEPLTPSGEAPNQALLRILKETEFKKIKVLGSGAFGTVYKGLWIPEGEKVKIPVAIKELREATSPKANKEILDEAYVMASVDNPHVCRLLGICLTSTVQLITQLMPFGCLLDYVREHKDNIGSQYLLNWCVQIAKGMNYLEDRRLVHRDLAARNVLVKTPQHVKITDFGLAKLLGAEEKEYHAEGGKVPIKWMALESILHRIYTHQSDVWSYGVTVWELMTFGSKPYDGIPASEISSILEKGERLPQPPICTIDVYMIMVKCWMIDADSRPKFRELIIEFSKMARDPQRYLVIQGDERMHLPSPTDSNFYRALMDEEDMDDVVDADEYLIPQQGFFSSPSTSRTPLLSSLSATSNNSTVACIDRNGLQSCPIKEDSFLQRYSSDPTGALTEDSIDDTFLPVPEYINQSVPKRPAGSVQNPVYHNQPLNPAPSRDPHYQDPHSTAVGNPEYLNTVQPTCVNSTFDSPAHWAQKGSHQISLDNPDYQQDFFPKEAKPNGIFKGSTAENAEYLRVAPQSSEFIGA

[4] = target: Ribosomal protein S6 kinase alpha-5 (Homo sapiens) (UniProt O75582); test: Inhibition of N-terminal RPS6KA5 kinase domain 1 (unknown origin) at 1 uM by Ambit Kinomescan binding assay relative to control
[5] = target: Phosphatidylinositol 4-kinase beta (Homo sapiens) (UniProt Q9UBF8); test: Inhibition of PIK4CB (unknown origin) at 1 uM by Ambit Kinomescan binding assay relative to control; values are per cent of control
[6] = target: Receptor tyrosine-protein kinase erbB-3 (Homo sapiens) (UniProt P21860); test: Inhibition of ERBB3 (unknown origin) at 1 uM by Ambit Kinomescan binding assay relative to control
[7] = target: Serine/threonine-protein kinase pim-1 (Homo sapiens) (UniProt P11309); test: Inhibition of PIM1 (unknown origin) at 1 uM by Ambit Kinomescan binding assay relative to control; values are per cent of control
[8] = target: cAMP-dependent protein kinase catalytic subunit alpha (Homo sapiens) (UniProt P17612); test: Inhibition of PKAC alpha (unknown origin) at 1 uM by Ambit Kinomescan binding assay relative to control
Summary of the method: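 In vitro ATP-site competition binding assay against a panel of over 420 kinases (KinomeScan), with compound tested at 10 or 1 μM.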

[9] = target: DNA-PK/Ku70/Ku85 (Homo sapiens) (UniProt P78527+P12956+P13010); test: Inhibition of DNAPK ATP labeling site harbouring KGGSWIQEINVAEK in human A-375 cells at 5 uM by KiNativ Profiling analysis relative to control; assay type: cell-based
Summary of the method: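 Live A375 melanoma cells were treated with compound at 0.5 or 5 μM, then lysed. Lysates were labeled with a lysine-reactive ATP or ADP-biotin probe. The read-out was protection of each kinase probe-labeling site from labeling, relative to control.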

[10] = target: Serine/threonine-protein kinase 4 (Homo sapiens) (UniProt Q13043); test: Inhibition of MST1 Lys2 labeling site harbouring DIKAGNILLNTEGHAK in human A-375 cells at 0.5 uM by KiNativ Profiling analysis relative to control
Sequence of Serine/threonine-protein kinase 4 (Homo sapiens) (Q13043 whole entry, looked up): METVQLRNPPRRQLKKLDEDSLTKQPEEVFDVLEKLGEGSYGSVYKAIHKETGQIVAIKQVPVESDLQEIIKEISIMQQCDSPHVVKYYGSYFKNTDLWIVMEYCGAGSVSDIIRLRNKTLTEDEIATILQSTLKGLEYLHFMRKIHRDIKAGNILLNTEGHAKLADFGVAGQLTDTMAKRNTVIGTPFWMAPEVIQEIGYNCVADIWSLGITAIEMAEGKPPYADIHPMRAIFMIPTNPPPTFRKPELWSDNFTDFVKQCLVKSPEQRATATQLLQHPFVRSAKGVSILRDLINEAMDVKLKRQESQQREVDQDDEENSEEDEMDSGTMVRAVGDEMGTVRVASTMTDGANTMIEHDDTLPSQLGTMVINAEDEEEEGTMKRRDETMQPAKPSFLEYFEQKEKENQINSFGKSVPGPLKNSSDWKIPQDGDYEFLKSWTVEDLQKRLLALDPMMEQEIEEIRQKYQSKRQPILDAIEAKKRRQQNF

[11] = target: T1, Serine/threonine-protein kinase D3 (Homo sapiens) (UniProt O94806); test: Inhibition of PKD3 K2 labeling site in human Huh-7 cells at 10 uM by KiNativ Profiling analysis relative to control; assay type: cell-based
T1 sequence (whole entry): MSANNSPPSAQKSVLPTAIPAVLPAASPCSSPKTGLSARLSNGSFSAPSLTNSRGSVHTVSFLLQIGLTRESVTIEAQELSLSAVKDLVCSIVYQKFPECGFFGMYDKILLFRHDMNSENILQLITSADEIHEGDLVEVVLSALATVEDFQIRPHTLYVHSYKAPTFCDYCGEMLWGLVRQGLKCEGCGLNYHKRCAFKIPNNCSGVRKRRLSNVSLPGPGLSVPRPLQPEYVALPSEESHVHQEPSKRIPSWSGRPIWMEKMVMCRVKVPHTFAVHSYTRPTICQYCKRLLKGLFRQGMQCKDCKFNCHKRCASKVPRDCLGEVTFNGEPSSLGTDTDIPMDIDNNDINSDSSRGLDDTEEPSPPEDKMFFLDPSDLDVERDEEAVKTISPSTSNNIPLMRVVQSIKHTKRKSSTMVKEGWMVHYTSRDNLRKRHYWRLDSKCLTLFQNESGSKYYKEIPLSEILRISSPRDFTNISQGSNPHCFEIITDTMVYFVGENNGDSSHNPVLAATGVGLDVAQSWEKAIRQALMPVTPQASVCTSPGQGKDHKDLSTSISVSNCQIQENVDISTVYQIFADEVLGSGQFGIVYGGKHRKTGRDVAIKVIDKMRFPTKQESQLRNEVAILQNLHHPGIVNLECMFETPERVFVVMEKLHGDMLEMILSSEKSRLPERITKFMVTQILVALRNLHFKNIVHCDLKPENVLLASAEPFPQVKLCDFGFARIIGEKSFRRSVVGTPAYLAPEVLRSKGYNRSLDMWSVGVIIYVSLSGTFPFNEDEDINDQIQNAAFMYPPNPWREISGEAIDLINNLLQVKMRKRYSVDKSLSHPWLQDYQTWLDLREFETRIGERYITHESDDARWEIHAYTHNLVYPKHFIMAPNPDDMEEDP

[12] = target: Dual specificity mitogen-activated protein kinase kinase 1 (Homo sapiens) (UniProt Q02750); test: Inhibition of MAP2K1 Lys2 labeling site harbouring DVKPSNILVNSR in human A-375 cells at 5 uM by KiNativ Profiling analysis relative to control; assay type: cell-based
Sequence of Dual specificity mitogen-activated protein kinase kinase 1 (Homo sapiens) (Q02750 whole entry): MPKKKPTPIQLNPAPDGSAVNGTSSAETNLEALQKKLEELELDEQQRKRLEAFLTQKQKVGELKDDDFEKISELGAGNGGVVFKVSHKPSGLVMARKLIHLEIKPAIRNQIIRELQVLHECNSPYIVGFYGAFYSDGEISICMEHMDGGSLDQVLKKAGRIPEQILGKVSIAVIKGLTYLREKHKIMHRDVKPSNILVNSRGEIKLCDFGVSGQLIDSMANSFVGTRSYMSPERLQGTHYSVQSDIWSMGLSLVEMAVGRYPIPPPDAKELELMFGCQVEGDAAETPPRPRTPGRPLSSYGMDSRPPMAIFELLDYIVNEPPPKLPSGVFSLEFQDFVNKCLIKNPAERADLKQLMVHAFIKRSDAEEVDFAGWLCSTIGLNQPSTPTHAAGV

[13] = target: STE20-like serine/threonine-protein kinase (Homo sapiens) (UniProt Q9H2G2); test: Inhibition of SLK K2 labeling site harbouring DLKAGNILFTLDGDIK in human Huh-7 cells at 1 uM by KiNativ Profiling analysis relative to control; assay type: cell-based
Sequence of STE20-like serine/threonine-protein kinase (Homo sapiens) (Q9H2G2 whole entry, looked up): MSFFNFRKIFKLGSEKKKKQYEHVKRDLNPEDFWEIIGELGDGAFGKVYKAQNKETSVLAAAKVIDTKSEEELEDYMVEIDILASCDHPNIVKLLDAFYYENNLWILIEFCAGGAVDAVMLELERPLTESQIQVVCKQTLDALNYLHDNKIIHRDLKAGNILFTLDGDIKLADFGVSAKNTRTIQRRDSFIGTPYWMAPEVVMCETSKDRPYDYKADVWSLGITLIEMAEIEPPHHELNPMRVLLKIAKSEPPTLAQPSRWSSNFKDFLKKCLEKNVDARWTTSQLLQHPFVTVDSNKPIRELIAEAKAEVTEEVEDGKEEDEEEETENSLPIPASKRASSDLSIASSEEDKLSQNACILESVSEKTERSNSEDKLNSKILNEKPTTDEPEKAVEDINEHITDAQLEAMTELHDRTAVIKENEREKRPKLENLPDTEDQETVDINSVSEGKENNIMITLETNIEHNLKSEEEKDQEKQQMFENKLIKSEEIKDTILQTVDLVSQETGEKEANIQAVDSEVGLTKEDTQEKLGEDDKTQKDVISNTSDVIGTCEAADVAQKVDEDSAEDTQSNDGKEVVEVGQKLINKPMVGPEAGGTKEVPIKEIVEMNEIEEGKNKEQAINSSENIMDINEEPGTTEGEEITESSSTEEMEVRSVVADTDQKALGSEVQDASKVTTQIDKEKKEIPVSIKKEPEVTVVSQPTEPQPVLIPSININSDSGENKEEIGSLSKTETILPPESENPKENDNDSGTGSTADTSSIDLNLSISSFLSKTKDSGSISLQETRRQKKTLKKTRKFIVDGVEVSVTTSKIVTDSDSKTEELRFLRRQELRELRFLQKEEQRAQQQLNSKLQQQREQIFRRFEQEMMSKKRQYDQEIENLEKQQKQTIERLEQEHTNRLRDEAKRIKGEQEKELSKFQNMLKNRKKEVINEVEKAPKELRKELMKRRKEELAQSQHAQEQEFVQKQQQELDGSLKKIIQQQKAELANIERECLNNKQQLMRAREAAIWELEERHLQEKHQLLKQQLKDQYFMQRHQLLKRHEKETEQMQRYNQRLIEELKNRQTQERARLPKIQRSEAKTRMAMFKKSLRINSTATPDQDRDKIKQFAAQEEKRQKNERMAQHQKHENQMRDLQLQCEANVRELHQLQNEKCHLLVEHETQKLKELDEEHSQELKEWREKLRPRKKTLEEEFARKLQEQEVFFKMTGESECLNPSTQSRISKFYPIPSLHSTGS

[14] = target: Mitogen-activated protein kinase 7 (Homo sapiens) (UniProt Q13164); test: Inhibition of ERK5 (unknown origin) at 10 uM by Ambit Kinomescan binding assay
[15] = target: Serine/threonine-protein kinase 10 (Homo sapiens) (UniProt O94804); test: Inhibition of LOK Lys2 labeling site in human Huh-7 cells at 1 uM by KiNativ Profiling analysis relative to control; assay type: cell-based
Sequence of Serine/threonine-protein kinase 10 (Homo sapiens) (O94804 whole entry, looked up, the tested form may be a part): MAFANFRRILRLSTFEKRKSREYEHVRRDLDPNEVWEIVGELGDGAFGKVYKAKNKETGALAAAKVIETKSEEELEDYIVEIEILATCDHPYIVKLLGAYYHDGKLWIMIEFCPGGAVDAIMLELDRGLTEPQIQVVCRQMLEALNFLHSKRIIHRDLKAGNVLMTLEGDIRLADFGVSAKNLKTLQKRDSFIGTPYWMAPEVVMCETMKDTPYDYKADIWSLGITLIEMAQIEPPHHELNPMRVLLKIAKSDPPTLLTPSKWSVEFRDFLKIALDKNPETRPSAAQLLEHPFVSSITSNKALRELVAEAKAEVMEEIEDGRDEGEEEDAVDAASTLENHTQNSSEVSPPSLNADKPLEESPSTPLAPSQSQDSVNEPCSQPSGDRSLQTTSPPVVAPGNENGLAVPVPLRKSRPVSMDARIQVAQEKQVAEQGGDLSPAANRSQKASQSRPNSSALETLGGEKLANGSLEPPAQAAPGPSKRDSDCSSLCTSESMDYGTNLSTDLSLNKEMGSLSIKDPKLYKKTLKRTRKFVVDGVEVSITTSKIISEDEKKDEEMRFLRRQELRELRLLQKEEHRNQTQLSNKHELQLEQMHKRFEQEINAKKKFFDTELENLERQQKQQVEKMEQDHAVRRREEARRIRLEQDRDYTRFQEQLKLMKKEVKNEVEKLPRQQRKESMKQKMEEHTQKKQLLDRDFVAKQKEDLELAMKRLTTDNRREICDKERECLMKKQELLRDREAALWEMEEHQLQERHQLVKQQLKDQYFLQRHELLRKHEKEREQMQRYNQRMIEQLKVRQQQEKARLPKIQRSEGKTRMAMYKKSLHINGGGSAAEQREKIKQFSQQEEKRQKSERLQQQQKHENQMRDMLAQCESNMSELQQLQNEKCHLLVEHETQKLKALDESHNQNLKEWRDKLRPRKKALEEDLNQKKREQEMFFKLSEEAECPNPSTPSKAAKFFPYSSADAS

[16] = target: T2, Scaffold protein ILK (Homo sapiens) (UniProt Q13418); test: Inhibition of ILK Protein Kinase Domain labeling site in human Huh-7 cells at 1 uM by KiNativ Profiling analysis relative to control; assay type: cell-based
T2 sequence (whole entry): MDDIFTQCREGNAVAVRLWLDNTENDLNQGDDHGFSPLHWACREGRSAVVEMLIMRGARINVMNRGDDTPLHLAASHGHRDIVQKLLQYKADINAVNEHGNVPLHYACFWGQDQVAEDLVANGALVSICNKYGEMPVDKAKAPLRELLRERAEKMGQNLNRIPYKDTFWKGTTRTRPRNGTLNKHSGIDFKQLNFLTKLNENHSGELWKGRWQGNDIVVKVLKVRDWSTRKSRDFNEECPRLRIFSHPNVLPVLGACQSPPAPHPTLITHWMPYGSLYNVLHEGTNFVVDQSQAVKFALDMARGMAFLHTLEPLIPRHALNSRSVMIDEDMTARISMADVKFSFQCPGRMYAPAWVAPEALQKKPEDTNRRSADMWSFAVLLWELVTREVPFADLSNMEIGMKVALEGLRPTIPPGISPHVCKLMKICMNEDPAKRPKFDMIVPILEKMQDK

Work on `CCN1CCN(Cc2ccc(NC(=O)c3ccc(C)c(/C=C/c4cnc5[nH]ccc5c4OC)c3)cc2C(F)(F)F)CC1` yielded an inhibition [1] of 71%, an inhibition [2] of 20% and an inhibition [3] of 0.7%. For the same molecule, the inhibition [4] was 62%, the residual activity [5] was 100% and the inhibition [6] was 100%. For the same molecule, the residual activity [7] was 100%, the inhibition [8] was 84% and the inhibition [9] was -8.9%. The inhibition [10] was -9.8%.

Work on `CCN1CCN(Cc2ccc(NC(=O)c3ccc(C)c(Oc4ccnc5[nH]ccc45)c3)cc2C(F)(F)F)CC1` yielded an inhibition [11] of 17.2%, an inhibition [12] of -10% and an inhibition [13] of 66.5%. The inhibition [14] was “inactive”.

For `CNc1cc(Oc2cc(C(=O)Nc3cc(N4CCN(C)CC4)cc(C(F)(F)F)c3)ccc2C)ncn1`, the inhibition [15] was 19% and the inhibition [16] was -0.1%.
